# Columns and labels:
# [1] = Chemical stability of the compound at pH 2 phosphate buffer assessed as time required for 90% hydrolytic degradation at 100 ug/ml and 40 degreeC by UPLC-UV analysis; assay type: physicochemical; conditions: in the assay text read “10% hydrolytic degradation” for “90% hydrolytic degradation”, dose 100 µg/ml
# Outline: (§1)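 Compound diluted from acetonitrile or DMSO stock to 100 μg/mL final in 50 mM phosphate buffer, pH 2 (or pH 7), ionic strength 0.15 M NaCl, 40 °C in autosampler. Timed injections analysed by reverse-phase UPLC-UV (220 nm); pseudo-first-order kobs from ln c vs time; t50 and t90 calculated.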
# [2] = Chemical stability of the compound at pH 2 phosphate buffer assessed as time required for 50% hydrolytic degradation at 100 ug/ml and 40 degreeC by UPLC-UV analysis; assay type: physicochemical; conditions: dose 100 µg/ml, read-out: Time (converted); outline: as §1
# [3] = Drug degradation at low pH; assay type: physicochemical; outline: as §1
# [4] = target: T1, Phosphatidylinositol 4,5-bisphosphate 3-kinase catalytic subunit delta isoform (Homo sapiens, UniProt O00329); assay: Inhibition of PI3Kdelta in human whole blood assessed as reduction in anti-FCepsilonR1 mAb-stimulated basophil activation preincubated for 60 mins followed by anti-FCepsilonR1 mAb stimulation and measured after 25 mins by flow cytometry analysis; assay type: tissue-based
# T1 sequence (O00329 whole entry): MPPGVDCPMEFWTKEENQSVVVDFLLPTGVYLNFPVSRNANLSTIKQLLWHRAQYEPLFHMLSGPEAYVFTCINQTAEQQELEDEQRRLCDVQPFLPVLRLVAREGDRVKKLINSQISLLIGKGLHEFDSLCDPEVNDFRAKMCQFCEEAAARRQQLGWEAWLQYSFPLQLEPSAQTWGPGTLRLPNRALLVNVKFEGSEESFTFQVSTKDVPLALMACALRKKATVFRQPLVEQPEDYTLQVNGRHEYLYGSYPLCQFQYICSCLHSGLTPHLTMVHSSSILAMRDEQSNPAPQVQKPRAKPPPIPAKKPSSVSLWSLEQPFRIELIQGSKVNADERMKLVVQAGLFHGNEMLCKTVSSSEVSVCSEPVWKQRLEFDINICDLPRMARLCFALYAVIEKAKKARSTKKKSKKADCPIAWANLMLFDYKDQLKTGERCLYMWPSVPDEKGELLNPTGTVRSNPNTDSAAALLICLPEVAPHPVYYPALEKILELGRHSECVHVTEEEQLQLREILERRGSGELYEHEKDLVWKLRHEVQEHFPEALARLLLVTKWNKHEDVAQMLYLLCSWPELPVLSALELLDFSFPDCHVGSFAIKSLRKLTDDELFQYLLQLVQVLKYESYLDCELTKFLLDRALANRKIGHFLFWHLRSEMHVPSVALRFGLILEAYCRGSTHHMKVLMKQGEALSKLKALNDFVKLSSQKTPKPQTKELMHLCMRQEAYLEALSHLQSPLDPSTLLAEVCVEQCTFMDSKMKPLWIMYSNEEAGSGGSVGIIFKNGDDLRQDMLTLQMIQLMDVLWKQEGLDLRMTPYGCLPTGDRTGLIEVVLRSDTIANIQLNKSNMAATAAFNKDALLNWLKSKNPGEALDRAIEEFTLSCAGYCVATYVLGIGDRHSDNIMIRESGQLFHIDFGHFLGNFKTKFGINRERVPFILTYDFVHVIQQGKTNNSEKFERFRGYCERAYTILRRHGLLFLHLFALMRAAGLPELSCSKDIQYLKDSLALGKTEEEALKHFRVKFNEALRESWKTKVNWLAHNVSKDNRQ
# [5] = target: Phosphatidylinositol 4,5-bisphosphate 3-kinase catalytic subunit gamma isoform (Homo sapiens, UniProt P48736); assay: Inhibition of human full length PI3K p110gamma using […] as substrate measured after 30 mins by TR-FRET assay
# Chain of Phosphatidylinositol 4,5-bisphosphate 3-kinase catalytic subunit gamma isoform (P48736 whole entry, canonical isoform): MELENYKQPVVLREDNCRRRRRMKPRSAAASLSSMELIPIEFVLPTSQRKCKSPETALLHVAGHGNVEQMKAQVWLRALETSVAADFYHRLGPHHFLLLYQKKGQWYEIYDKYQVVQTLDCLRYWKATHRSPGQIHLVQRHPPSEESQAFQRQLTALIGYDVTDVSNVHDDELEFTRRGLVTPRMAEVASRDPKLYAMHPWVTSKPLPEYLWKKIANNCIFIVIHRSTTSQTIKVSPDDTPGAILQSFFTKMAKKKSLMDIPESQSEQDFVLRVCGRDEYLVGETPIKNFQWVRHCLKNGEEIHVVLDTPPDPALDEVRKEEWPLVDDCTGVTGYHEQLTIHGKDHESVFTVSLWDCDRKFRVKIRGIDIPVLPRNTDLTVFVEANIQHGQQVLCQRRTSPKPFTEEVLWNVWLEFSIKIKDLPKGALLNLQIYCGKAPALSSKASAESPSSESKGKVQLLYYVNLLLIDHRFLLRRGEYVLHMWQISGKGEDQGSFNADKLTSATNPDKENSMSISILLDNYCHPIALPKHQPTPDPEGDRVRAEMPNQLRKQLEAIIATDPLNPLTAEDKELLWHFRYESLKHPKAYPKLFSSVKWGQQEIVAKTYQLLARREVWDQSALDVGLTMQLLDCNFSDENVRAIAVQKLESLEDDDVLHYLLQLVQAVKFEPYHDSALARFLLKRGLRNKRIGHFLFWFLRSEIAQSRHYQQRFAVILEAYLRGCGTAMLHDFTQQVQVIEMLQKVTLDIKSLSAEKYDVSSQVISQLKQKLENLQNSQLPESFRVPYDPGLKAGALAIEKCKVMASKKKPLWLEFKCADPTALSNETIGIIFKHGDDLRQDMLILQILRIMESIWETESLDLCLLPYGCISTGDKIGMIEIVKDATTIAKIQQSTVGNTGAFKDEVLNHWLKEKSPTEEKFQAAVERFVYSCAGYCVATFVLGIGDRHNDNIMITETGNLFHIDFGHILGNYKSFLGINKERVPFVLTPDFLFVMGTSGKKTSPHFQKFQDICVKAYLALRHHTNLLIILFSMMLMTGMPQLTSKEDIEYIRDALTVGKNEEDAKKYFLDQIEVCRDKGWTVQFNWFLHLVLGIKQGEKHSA
# [6] = target: PI3-kinase p110-delta/p85-alpha (Homo sapiens, UniProt O00329); assay: Inhibition of human full length PI3K p110delta/p85alpha using […] as substrate measured after 30 mins by TR-FRET assay; assay type: protein-complex assay
# Chain of PI3-kinase p110-delta/p85-alpha (P27986 whole entry, one chain of several): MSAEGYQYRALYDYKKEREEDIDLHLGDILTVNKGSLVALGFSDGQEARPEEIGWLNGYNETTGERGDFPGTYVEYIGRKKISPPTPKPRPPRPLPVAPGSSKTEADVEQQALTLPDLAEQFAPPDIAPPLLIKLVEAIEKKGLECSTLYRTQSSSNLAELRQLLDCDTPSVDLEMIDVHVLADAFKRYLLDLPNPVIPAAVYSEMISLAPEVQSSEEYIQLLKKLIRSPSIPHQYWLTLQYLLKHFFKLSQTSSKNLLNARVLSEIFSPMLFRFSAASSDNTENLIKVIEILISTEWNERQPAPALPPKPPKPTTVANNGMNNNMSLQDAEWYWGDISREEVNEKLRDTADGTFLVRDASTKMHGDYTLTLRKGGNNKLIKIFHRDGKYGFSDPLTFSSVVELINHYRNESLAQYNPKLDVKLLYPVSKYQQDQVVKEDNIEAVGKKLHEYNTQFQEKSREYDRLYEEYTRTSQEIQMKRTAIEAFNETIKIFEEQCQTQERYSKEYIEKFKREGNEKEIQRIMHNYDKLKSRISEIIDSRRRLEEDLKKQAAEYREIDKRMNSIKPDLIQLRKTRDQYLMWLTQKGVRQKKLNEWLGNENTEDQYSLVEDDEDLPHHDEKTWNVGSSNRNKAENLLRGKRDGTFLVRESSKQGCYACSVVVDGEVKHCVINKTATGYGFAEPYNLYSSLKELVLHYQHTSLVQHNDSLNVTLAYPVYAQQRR
# [7] = target: PI3-kinase p110-alpha/p85-alpha (Homo sapiens, UniProt P42336); assay: Inhibition of human full length PI3K p110alpha/p85alpha using […] as substrate measured after 30 mins by TR-FRET assay; assay type: protein-complex assay
# Chain of PI3-kinase p110-alpha/p85-alpha (P27986 whole entry): as the sequence (P27986 whole entry, one chain of several) above
# Chain of PI3-kinase p110-alpha/p85-alpha (P42336 whole entry): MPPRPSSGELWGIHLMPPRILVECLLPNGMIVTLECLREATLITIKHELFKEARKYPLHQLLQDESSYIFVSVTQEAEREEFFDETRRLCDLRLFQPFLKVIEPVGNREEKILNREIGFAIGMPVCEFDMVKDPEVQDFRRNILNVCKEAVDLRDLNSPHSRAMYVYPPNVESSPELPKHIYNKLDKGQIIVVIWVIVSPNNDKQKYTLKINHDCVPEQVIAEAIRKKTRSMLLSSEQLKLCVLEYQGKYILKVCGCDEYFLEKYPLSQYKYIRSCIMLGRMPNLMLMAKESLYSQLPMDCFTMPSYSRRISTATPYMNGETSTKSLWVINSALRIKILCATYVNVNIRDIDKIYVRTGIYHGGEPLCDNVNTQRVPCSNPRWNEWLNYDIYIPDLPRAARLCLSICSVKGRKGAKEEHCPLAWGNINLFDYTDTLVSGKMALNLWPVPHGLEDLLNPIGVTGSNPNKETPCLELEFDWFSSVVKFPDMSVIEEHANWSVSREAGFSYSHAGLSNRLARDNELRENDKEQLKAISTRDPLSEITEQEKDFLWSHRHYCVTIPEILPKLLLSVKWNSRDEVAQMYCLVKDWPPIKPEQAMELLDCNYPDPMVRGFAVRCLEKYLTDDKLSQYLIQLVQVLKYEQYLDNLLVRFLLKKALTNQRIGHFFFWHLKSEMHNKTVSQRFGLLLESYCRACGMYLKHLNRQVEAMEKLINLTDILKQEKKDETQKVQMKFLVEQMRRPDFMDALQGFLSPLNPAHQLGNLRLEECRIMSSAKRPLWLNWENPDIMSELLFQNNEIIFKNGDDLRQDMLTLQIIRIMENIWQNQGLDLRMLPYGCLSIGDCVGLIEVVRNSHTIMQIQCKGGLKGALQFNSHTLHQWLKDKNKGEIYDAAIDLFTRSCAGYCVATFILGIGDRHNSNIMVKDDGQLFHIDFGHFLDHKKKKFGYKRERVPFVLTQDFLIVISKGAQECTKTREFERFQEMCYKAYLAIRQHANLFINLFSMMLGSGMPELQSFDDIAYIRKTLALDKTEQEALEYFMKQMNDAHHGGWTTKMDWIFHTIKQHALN
# PI3K p110 beta/p85 alpha = PI3K p110 beta/p85 alpha (Homo sapiens, UniProt P42338); assay: Inhibition of recombinant human full-length N-terminal His-tagged PI3K p110beta/p85alpha using […] as substrate measured after 30 mins by TR-FRET assay; assay type: protein-complex assay
# Chain of PI3K p110 beta/p85 alpha (P27986 whole entry): as the sequence (P27986 whole entry, one chain of several) above
# Chain of PI3K p110 beta/p85 alpha (P42338 whole entry): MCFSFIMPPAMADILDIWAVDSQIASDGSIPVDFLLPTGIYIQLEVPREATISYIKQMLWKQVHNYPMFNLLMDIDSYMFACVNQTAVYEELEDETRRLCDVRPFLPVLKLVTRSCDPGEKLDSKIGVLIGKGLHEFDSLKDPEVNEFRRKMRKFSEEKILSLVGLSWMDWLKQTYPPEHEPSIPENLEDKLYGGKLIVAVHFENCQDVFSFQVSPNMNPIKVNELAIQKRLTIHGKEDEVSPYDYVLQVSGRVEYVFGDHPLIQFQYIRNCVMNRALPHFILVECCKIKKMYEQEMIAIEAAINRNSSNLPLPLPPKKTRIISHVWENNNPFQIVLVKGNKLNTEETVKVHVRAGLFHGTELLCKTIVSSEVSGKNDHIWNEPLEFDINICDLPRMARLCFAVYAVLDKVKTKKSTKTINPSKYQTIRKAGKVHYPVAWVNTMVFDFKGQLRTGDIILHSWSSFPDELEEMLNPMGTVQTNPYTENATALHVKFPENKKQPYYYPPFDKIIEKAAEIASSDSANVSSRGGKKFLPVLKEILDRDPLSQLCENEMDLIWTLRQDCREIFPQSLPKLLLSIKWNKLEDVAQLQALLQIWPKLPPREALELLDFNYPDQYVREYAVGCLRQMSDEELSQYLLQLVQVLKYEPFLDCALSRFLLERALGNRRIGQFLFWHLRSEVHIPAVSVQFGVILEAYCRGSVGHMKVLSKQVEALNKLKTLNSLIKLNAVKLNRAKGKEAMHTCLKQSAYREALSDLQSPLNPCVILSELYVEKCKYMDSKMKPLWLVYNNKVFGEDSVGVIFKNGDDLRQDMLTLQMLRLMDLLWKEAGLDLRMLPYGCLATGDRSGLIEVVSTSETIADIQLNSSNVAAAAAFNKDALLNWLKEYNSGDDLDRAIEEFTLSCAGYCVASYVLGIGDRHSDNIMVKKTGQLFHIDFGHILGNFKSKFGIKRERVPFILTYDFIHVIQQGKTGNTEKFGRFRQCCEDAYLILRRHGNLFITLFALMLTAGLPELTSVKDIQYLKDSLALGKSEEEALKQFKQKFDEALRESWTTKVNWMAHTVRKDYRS
# [8] = Clearance in rat at 1 mg/kg, iv; assay type: ADME, organism-based; conditions: in vivo
# [9] = Volume of distribution at steady state in rat at 1 mg/kg, iv; assay type: ADME, organism-based; conditions: in vivo, read-out: Vdss
# Outline: (§2)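 Rats and dog received 1 mg/kg intravenously, formulated in 12% w/v Captisol in water. Volume of distribution was taken at steady state from the iv plasma profile. Three animals per dosing route.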
# [10] = Volume of distribution at steady state in dog at 1 mg/kg, iv; assay type: ADME, organism-based, Canis lupus familiaris; conditions: in vivo, read-out: Vdss; outline: as §2
# [11] = Clearance in dog at 1 mg/kg, iv; assay type: ADME, organism-based, Canis lupus familiaris; conditions: in vivo
# [12] = Oral bioavailability in rat at 5 mg/kg; assay type: ADME, organism-based; conditions: in vivo
# [13] = Drug degradation assessed as acid-mediated compound hydrolysis at 40 degreeC measured at 3 hrs; assay type: physicochemical; conditions: read-out: Drug degradation; outline: as §1
# [14] = Selectivity index, ratio of IC50 for inhibition of human full length PI3K p110alpha/p85alpha to IC50 for inhibition of human full length PI3K p110delta/p85alpha
# [15] = Selectivity index, ratio of IC50 for inhibition of recombinant human full-length N-terminal His-tagged PI3K p110beta/p85alpha to IC50 for inhibition of human full length PI3K p110delta/p85alpha
# [16] = Chemical stability of the compound under aqueous acidic condition; assay type: physicochemical; conditions: buffer; outline: as §1
# [17] = Half life of the compound; assay type: physicochemical
# [18] = Selectivity index, ratio of IC50 for inhibition of human full length PI3K p110gamma to IC50 for inhibition of human full length PI3K p110delta/p85alpha
# [19] = Half life in rat at 1 mg/kg, iv; assay type: ADME, organism-based; conditions: in vivo
# [20] = Clearance in cynomolgus monkey at 1 mg/kg, iv; assay type: ADME, organism-based, Macaca fascicularis; conditions: in vivo
# [21] = Volume of distribution at steady state in cynomolgus monkey at 1 mg/kg, iv; assay type: ADME, organism-based, Macaca fascicularis; conditions: in vivo, read-out: Vdss
# [22] = Half life in dog at 1 mg/kg, iv; assay type: ADME, organism-based, Canis lupus familiaris; conditions: in vivo
# [23] = Half life in cynomolgus monkey at 1 mg/kg, iv; assay type: ADME, organism-based, Macaca fascicularis; conditions: in vivo
# [24] = Chemical stability assessed as time taken for hydrolytic degradation at pH 2; assay type: physicochemical; conditions: buffer; outline: as §1
# [25] = Thermal stability of compound assessed as half life at 40 degreeC measured over 72 hrs by HPLC analysis; assay type: physicochemical
Compound,Time [1],half-life at 100 ug/ml [2],EC50 [4],IC50 [5],IC50 [6],IC50 [7],IC50 (PI3K p110 beta/p85 alpha),also measured
CC[C@H](Nc1nc(N)nc(N)c1C#N)c1nc2cccc(Cl)c2c(=O)n1-c1cccnc1,0.65 h,4.3 h,,,,,,Drug degradation [3]: Active
C[C@H](Nc1nc(N)nc(N)c1C#N)c1nc2cccc(Cl)c2c(=O)n1-c1cncc(C(F)(F)F)c1,,,21 nM,1300 nM,17 nM,10000 nM,4800 nM,
CC[C@H](Nc1nc(N)nc(N)c1C#N)c1nc2c(F)ccc(Cl)c2c(=O)n1-c1cccnc1,2.8 h,19 h,2 nM,520 nM,2 nM,1500 nM,310 nM,clearance [8]: 5 mL/min/kg; Vd [9]: 0.54 L/kg; Vd [10]: 0.3 L/kg; clearance [11]: 2.17 mL/min/kg; bioavailability [12]: 37%
C[C@H](Nc1nc(N)nc(N)c1C#N)c1nc2c(F)ccc(Cl)c2c(=O)n1-c1cccnc1,2.8 h,19 h,0.5 nM,51 nM,,770 nM,46 nM,clearance [8]: 26.7 mL/min/kg; Vd [9]: 3.2 L/kg; degraded at 3 h [13]: 10%; Vd [10]: 0.51 L/kg; clearance [11]: 3.5 mL/min/kg; bioavailability [12]: 24%
C[C@H](Nc1nc(N)nc(N)c1C#N)c1nc2cccc(F)c2c(=O)n1-c1cc(F)cc(F)c1,,34 h,,,,,,Ratio IC50 [14]: 1900; Ratio IC50 [15]: 650; Stabilty [16]: Stable; half-life [17]: 34 h; Ratio IC50 [18]: 180
C[C@H](Nc1nc(N)nc(N)c1C#N)c1nc2cccc(Cl)c2c(=O)n1-c1cncc(C2CC2)c1,,,7 nM,2300 nM,,10000 nM,2600 nM,
C[C@H](Nc1nc(N)nc(N)c1C#N)c1nc2cccc(Cl)c2c(=O)n1-c1cncc(F)c1,0.5 h,3.6 h,1.2 nM,150 nM,1.7 nM,4300 nM,740 nM,Ratio IC50 [15]: 430; Drug degradation [3]: Active
C[C@H](Nc1nc(N)nc(N)c1C#N)c1nc2c(F)ccc(F)c2c(=O)n1-c1cccnc1,,,11 nM,940 nM,,4020 nM,770 nM,
Cc1ncccc1-n1c([C@H](C)Nc2nc(N)nc(N)c2C#N)nc2cccc(Cl)c2c1=O (stereo in doubt; 24),,,,650 nM,,6800 nM,440 nM,
C[C@H](Nc1nc(N)nc(N)c1C#N)c1nc2cccc(Cl)c2c(=O)n1-c1ccccc1,,358 h,0.3 nM,,,240 nM,9.4 nM,Ratio IC50 [14]: 2200; Ratio IC50 [15]: 80; Stabilty [16]: Stable; half-life [17]: 358 h; Ratio IC50 [18]: 60
Cc1c(F)cncc1-n1c([C@H](C)Nc2nc(N)nc(N)c2C#N)nc2cccc(Cl)c2c1=O (stereo in doubt; 28),,,,6900 nM,40 nM,10000 nM,1750 nM,
C[C@H](Nc1nc(N)nc(N)c1C#N)c1nc2c(Cl)ccc(Cl)c2c(=O)n1-c1cccnc1,2.3 h,15 h,0.9 nM,330 nM,,1300 nM,76 nM,
C[C@H](Nc1nc(N)nc(N)c1C#N)c1nc2c(Cl)cccc2c(=O)n1-c1cccnc1,,,5 nM,1100 nM,,3100 nM,390 nM,
C[C@H](Nc1nc(N)nc(N)c1C#N)c1nc2cccc(Cl)c2c(=O)n1-c1cccnc1,0.2 h,2.7 h,0.9 nM,72 nM,,1030 nM,100 nM,clearance [8]: 25 mL/min/kg; half-life [19]: 2.5 h; clearance [20]: 1.67 mL/min/kg; Vd [21]: 0.5 L/kg; half-life [22]: 5.6 h; Ratio IC50 [14]: 1700; Vd [9]: 1.9 L/kg; half-life [23]: 4.9 h; Vd [10]: 0.9 L/kg; Ratio IC50 [15]: 160; clearance [11]: 3.33 mL/min/kg; Ratio IC50 [18]: 120; bioavailability [12]: 42%
Cc1ccncc1-n1c([C@H](C)Nc2nc(N)nc(N)c2C#N)nc2cccc(Cl)c2c1=O (stereo in doubt; 25),3.5 h,23 h,,70 nM,,880 nM,21 nM,Time [24]: > 3 h
Cc1c(F)cncc1-n1c([C@H](C)Nc2nc(N)nc(N)c2C#N)nc2cccc(Cl)c2c1=O (stereo in doubt; 27),4.6 h,30 h,,25 nM,0.3 nM,1200 nM,120 nM,half-life [25]: 1750 h; Time [24]: > 3 h
Cc1ncccc1-n1c([C@H](C)Nc2nc(N)nc(N)c2C#N)nc2cccc(Cl)c2c1=O (stereo in doubt; 23),3.1 h,20 h,,160 nM,1.3 nM,1600 nM,350 nM,Time [24]: > 3 h
C[C@H](Nc1nc(N)nc(N)c1C#N)c1nc2c(F)ccc(Cl)c2c(=O)n1-c1cncc(F)c1,2.9 h,20 h,0.5 nM,120 nM,,3100 nM,440 nM,clearance [8]: 17.7 mL/min/kg; Vd [9]: 1.4 L/kg; Vd [10]: 0.96 L/kg; clearance [11]: 5.17 mL/min/kg; bioavailability [12]: 46%
COc1cncc(-n2c([C@H](C)Nc3nc(N)nc(N)c3C#N)nc3cccc(Cl)c3c2=O)c1,,,3 nM,830 nM,,10000 nM,3000 nM,
Cc1ccncc1-n1c([C@H](C)Nc2nc(N)nc(N)c2C#N)nc2cccc(Cl)c2c1=O (stereo in doubt; 26),,,,1300 nM,,9700 nM,370 nM,
C[C@H](Nc1nc(N)nc(N)c1C#N)c1nc2cccc(Cl)c2c(=O)n1-c1cncc(Cl)c1,,,4 nM,1200 nM,,8300 nM,1200 nM,
N#Cc1c(N)nc(N)nc1N[C@H](c1nc2cccc(Cl)c2c(=O)n1-c1cccnc1)C1CC1,0.5 h,3.6 h,,,,,,Drug degradation [3]: Active
C[C@H](Nc1nc(N)nc(N)c1C#N)c1nc2cccc(Cl)c2c(=O)n1-c1cncc(C#N)c1,,,4 nM,700 nM,13 nM,8700 nM,3100 nM,

# Source: ChEMBL document CHEMBL4765230, “Discovery of Orally Efficacious Phosphoinositide 3-Kinase δ Inhibitors with Improved Metabolic Stability” (J Med Chem, 2016)
